Test results from PMC3993921 (Inorganic Chemistry, 2014).
Entries after “also recorded” stand apart in the source; their conditions may differ.

Legend:
[1] = tested on: panel of 60 cancer cell lines; experiment: DTP; format: cell-based; details: for TGI range / TGI Δ: 60 cell lines (log scale)
[2] = tested on: human cervical epitheloid carcinoma (HeLa) cells; experiment: Growth inhibition of HeLa cells; format: cell-based; details: read-out: HeLa IC50, MTT after 7 d, triplicate
Outline: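 Seeded at 1 × 10^4 cells/well, 1 h, then test compound 0–100 μM for 7 d. Freshly prepared MTT (5 mg/mL) added for 4 h, absorbance read at 570 nm (reference 630 nm). Triplicate, averaged; IC50 = 50% growth inhibition.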

[3] = tested on: A549/ATCC; experiment: DTP 60-cell-line panel: A549/ATCC; format: cell-based; details: nonsmall cell lung A549/ATCC, Tables 3, 4
[4] = tested on: RPMI-8226; experiment: DTP 60-cell-line panel: RPMI-8226; format: cell-based; details: leukemia RPMI-8226, Tables 3, 4
[5] = tested on: COLO 205; experiment: DTP 60-cell-line panel: COLO 205; format: cell-based; details: colon COLO205
[6] = in vivo hollow fiber studies
[7] = tested on: KM12; experiment: DTP 60-cell-line panel: KM12; format: cell-based; details: colon KM12; Table 3
[8] = tested on: unstimulated normal cells (resting lymphocytes, PBMC); experiment: Growth inhibition of normal cells: resting lymphocytes; format: cell-based; details: read-out: lymph (resting) IC50; resting human lymphocytes (PBMC), MTT, 3 d
Outline: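 Human lymphocytes (PBMCs) from preservative-free heparinised peripheral blood, left unstimulated (no PHA-P), run like the HeLa MTT assay: 1 × 10^4 cells/well, test compound 0–100 μM, but exposure 3 d. Freshly prepared MTT (5 mg/mL) added for 4 h; absorbance at 570 nm (reference 630 nm). Triplicate; IC50 as 50% growth inhibition.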

[9] = tested on: leukemia SR cell line; experiment: DTP 60-cell-line panel: SR; format: cell-based
[10] = tested on: OVCAR-3; experiment: DTP 60-cell-line panel: OVCAR-3; format: cell-based; details: ovarian OVCAR-3, Table 3
[11] = tested on: RXF393; experiment: DTP 60-cell-line panel: RXF393; format: cell-based; details: renal RXF393, Table 3
[12] = tested on: UACC-62; experiment: DTP 60-cell-line panel: UACC-62; format: cell-based; details: melanoma UACC-62
[13] = tested on: IGROV ovarian cell line; details: cited from earlier work
[14] = stability in solution; format: physicochemical; details: in solution (dichloromethane for 4)

S=C([S][Au-][P+](CCCCCC[P+]([Au-][S]C(=S)n1cccn1)(c1ccccc1)c1ccccc1)(c1ccccc1)c1ccccc1)n1cccn1 [Compound 10, Dinuclear Bis(pyrazol-1-yldithiocarbamato)-bis-(diphenylphosphino)hexane Gold(I)]
TGI range [1]: 2.28
TGI Δ [1]: 1.92
IC50 [2]: 510 ± 80 nM
GI50 [3]: 380 nM
TGI [3]: >100 µM
CC50 ([3]; read-out: LC50): > 100 µM
GI50 [4]: 190 nM
TGI [4]: 0.53 µM
CC50 ([4]; read-out: LC50): > 100 µM
TGI ([5]; Table 3): >100 µM
GI50 ([5]; Tables 3, 4): 310 nM
CC50 ([5]; read-out: LC50, Tables 3, 4): > 100 µM
activity in vivo [6]: not so great
GI50 [7]: 430 nM
TGI [7]: 1.73 µM
IC50 [8]: 18.9 ± 5.66 µM
GI50 ([9]; Tables 3, 4): 190 nM
TGI ([9]; Tables 3, 4): 2.41 µM
CC50 ([9]; read-out: LC50, Tables 3, 4): > 100 µM
GI50 [10]: 700 nM
TGI [10]: 14.20 µM
CC50 ([10]; read-out: LC50): > 100 µM
CC50 ([11]; read-out: LC50): > 100 µM
GI50 [11]: 450 nM
TGI ([12]; Table 3): >100 µM
GI50 ([12]; Tables 3, 4): 380 nM
CC50 ([12]; read-out: LC50, Tables 3, 4): > 100 µM

Cc1cc(C)n(C(=S)[S][Au-][P+](CCC[P+]([Au-][S]C(=S)n2nc(C)cc2C)(c2ccccc2)c2ccccc2)(c2ccccc2)c2ccccc2)n1 [Compound 8, Bis(3,5-dimethylpyrazol-1-yldithiocarbamato)-bis-(diphenylphosphino)propane Dinuclear Gold(I)]
IC50 [2]: 6960 ± 510 nM
IC50 [8]: 6.13 ± 2.92 µM

Cc1cc(C)n(C(=S)[S][Au][PH](CCCCCC[PH]([Au][S]C(=S)n2nc(C)cc2C)(c2ccccc2)c2ccccc2)(c2ccccc2)c2ccccc2)n1 [Compound 11, Dinuclear Bis(3,5-dimethylpyrazol-1-yldithiocarbamato)-bis-(diphenylphosphino)hexane Gold(I)]
TGI range [1]: 2.38
TGI Δ [1]: 1.87
GI50 MG-MID ([1]; median over 60 cell lines (log scale)): –6.25
IC50 [2]: 140 ± 10 nM
activity in vivo [6]: could not be delivered to the targets; also recorded: not so great
IC50 [8]: 18.2 ± 15.9 µM

CCN(CC)C(=S)[S][Au][PH](CC)(CC)CC [[(Et3P)Au(S2CNEt2)]]
ID50 [13]: 12 ng/mL

S=C([S][Au][PH](CCC[PH]([Au][S]C(=S)n1cccn1)(c1ccccc1)c1ccccc1)(c1ccccc1)c1ccccc1)n1cccn1 [Compound 7, Bis(pyrazol-1-yldithiocarbamato)-bis-(diphenylphosphino)propane Dinuclear Gold(I)]
IC50 [2]: 3070 ± 480 nM
IC50 [8]: 7.05 ± 2.02 µM

S=C([S][Au][PH](CC[PH]([Au][S]C(=S)n1cccn1)(c1ccccc1)c1ccccc1)(c1ccccc1)c1ccccc1)n1cccn1 [Compound 4, Bis-(pyrazolyl-1-dithiocarbamato)-bis-(diphenylphosphino)ethane Dinuclear Gold(I)]
stability in solution [14]: readily transforming to the Au18 cluster

S=C([S][Au][PH](c1ccccc1)(c1ccccc1)c1ccccc1)n1cccn1 [Compound 1, Pyrazolyl-1-dithiocarbamato-triphenylphosphinogold(I)]
IC50 [2]: 2560 ± 120 nM
IC50 [8]: 9.05 ± 3.5 µM

S=C([S][Au-][P+](CCC[P+]([Au-][S]C(=S)n1ncc2ccccc21)(c1ccccc1)c1ccccc1)(c1ccccc1)c1ccccc1)n1ncc2ccccc21 [Compound 9, Bis(indazol-1-yldithiocarbamato)-bis-(diphenylphosphino)propane Dinuclear Gold(I)]
IC50 [2]: 3380 ± 300 nM
IC50 [8]: 18.5 ± 3.88 µM

S=C([S][Au-][P+](CCCCCC[P+]([Au-][S]C(=S)n1ncc2ccccc21)(c1ccccc1)c1ccccc1)(c1ccccc1)c1ccccc1)n1ncc2ccccc21 [Compound 12, Dinuclear Bis(indazol-1-yldithiocarbamato)-bis-(diphenylphosphino)hexane Gold(I)]
IC50 [2]: 4040 ± 490 nM
IC50 [8]: 37.7 ± 12.6 µM

N.N.[Cl][Pt][Cl] [cis-platin, reference compound]
IC50 [2]: 450 ± 90 nM

S=C([S][Au][PH](c1ccccc1)(c1ccccc1)c1ccccc1)n1ncc2ccccc21 [Compound 3, Indazolyl-1-dithiocarbamato-triphenylphosphinogold(I)]
IC50 [2]: 2560 ± 170 nM
IC50 [8]: 14 ± 10.5 µM

Cc1cc(C)n(C(=S)[S][Au-][P+](c2ccccc2)(c2ccccc2)c2ccccc2)n1 [Compound 2, 3,5-dimethylpyrazolyl-1-dithiocarbamato-triphenylphosphinogold(I)]
IC50 [2]: 2630 ± 100 nM
IC50 [8]: 9.53 ± 3.18 µM
